In ChEMBL document CHEMBL1777718, “Synthesis and cytotoxicity of 17a-aza-D-homo-androster-17-one derivatives” (Bioorg Med Chem Lett, 2011):

Legend:
[1] = Cytotoxicity against human SMMC-7404 cells assessed as reduction in optical density by MTT assay relative to control; assay type: functional, cell-based
Method in brief: (§1)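 MTT assay read as optical density. IC50 is the concentration that cut optical density of treated cells by 50% relative to untreated cells. Values are means of three independent determinations.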

[2] = system: HeLa; experiment: Cytotoxicity against human HeLa cells assessed as reduction in optical density by MTT assay relative to control; assay type: functional, cell-based; method in brief: as §1

SMILES | IC50 [1] | IC50 [2]
C[C@]12CC/C(=N/O)C=C1/C(=N\O)C[C@@H]1[C@@H]2CC[C@]2(C)NC(=O)CC[C@@H]12 | > 200 µM | 15.1 µM
C[C@]12CCC(=O)C=C1C(=O)C[C@@H]1[C@@H]2CC[C@]2(C)NC(=O)CC[C@@H]12 | > 200 µM | 102 µM
C[C@]12CC/C(=N\NC(N)=S)C=C1/C(=N\NC(N)=S)C[C@@H]1[C@@H]2CC[C@]2(C)NC(=O)CC[C@@H]12 | 80.5 µM | 28.8 µM
C[C@]12CC[C@H](O)CC1=CC[C@@H]1[C@@H]2CC[C@]2(C)NC(=O)CC[C@@H]12 | > 200 µM | 65.9 µM
C[C@]12CCC(O)CC1C(O)C[C@@H]1[C@@H]2CC[C@]2(C)NC(=O)CC[C@@H]12 (stereo partly drawn) | 124 µM | 14 µM
CC(=O)O[C@H]1CC[C@@]2(C)C(=CC[C@@H]3[C@@H]2CC[C@]2(C)NC(=O)CC[C@@H]32)C1 | > 200 µM | 37.6 µM
C[C@]12CCC(=O)CC1C(=O)C[C@@H]1[C@@H]2CC[C@]2(C)NC(=O)CC[C@@H]12 (stereo partly drawn) | 60.8 µM | 53.6 µM
C[C@]12CC/C(=N/O)CC1/C(=N\O)C[C@@H]1[C@@H]2CC[C@]2(C)NC(=O)CC[C@@H]12 (stereo partly drawn) | 184 µM | 75.7 µM
C[C@]12CCC(O)C=C1C(O)C[C@@H]1[C@@H]2CC[C@]2(C)NC(=O)CC[C@@H]12 (stereo partly drawn) | > 200 µM | 18.8 µM
